# Calls of active or inactive are those of the source. No cut-off for these calls is given here.
# How the values were obtained:
# [1] = target: T1, Heat shock protein HSP90 (Homo sapiens) (UniProt P07900+P08238); assay: Inhibition of HSP90 in human H1975 cells assessed as downregulation of Rb protein level by Western blot analysis; type: cell-based
# In short: (§1)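 H1975 cells given DMSO or 0.1-3 μM compound for 24 h, or 1 μM for varying times. HSP70 and HSP90 client proteins detected by Western blot of whole-cell lysates, with GAPDH as internal control. Repeated in at least three independent experiments.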
# NCI-H1975 [2] = assay: Induction of apoptosis in human NCI-H1975 cells assessed as activation of caspase 8 at 0.1 to 3 uM measured after 48 hrs immunoblot analysis; type: functional, cell-based
# In short: (§2)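 H1975 cells cultured with compound at the indicated concentrations for 48 h, then immunoblotted with the indicated antibodies. Lysis buffer was ice-cold RIPA-type with phosphatase and protease inhibitors, 30 min on ice. Proteins separated on 8-15% SDS-PAGE, transferred to PVDF, primary antibody overnight at 4°C, HRP secondary 1 h at room temperature, ECL detection.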
# HCT-116 = assay: cells; type: functional; settings: Homo sapiens, HCT-116, 48 h
# Histone deacetylase = type: cell-based, Homo sapiens; settings: hela
# NCI-H1975 [3] = assay: Induction of apoptosis in human NCI-H1975 cells assessed as activation of caspase 9 at 0.1 to 3 uM measured after 48 hrs immunoblot analysis; type: functional, cell-based; in short: as §2
# NCI-H1975 [4] = assay: Inhibition of PD-L1 cell surface expression in IFNgamma-stimulated human NCI-H1975 cells at 0.74 uM after 48 hrs by FITC staining based FACScan flow cytometry analysis; type: functional
# In short: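 Cells seeded at 3.2×10^5/well and treated with IFN-γ 20 ng/ml with or without compound for 48 h. Then 3×10^5 cells stained with mouse anti-PD-L1 5 µg/ml for 1 h, followed by FITC goat anti-mouse IgG for 1 h, in PBS/0.05% BSA. FITC mean fluorescence intensity measured by FACScan and expressed relative to untreated cells. Mean ± S.D. of three independent experiments.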
# A549 = assay: Antiproliferative activity against human A549 cells assessed as cell growth inhibition after 48 hrs by sulforhodamine B assay; type: functional; settings: Homo sapiens, A549, 48 h
# In short: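 Cells seeded at 5000/well overnight; baseline plate fixed with 10% TCA at time of compound addition (T0). Treated with DMSO or graded doses for 48 h, fixed with 10% TCA, stained with 0.4% (w/v) SRB in 1% acetic acid, washed with 1% acetic acid, dye solubilised in 10 mM Trizma base, absorbance at 515 nm. GI50 from T0-corrected growth; at least three independent experiments, SD reported.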
# [5] = target: T1, Heat shock protein HSP90 (Homo sapiens); assay: Inhibition of HSP90 in human H1975 cells assessed as downregulation of SRC protein level by Western blot analysis; type: cell-based; in short: as §1
# Histone deacetylase 9 = Histone deacetylase 9 (Homo sapiens, UniProt Q9UKV0); assay: Inhibition of human HDAC9 using (Boc-Lys(trifluoroacetyl)-AMC) as substrate by fluorescence assay
# Histone deacetylase 9, sequence (Q9UKV0 whole entry, canonical isoform): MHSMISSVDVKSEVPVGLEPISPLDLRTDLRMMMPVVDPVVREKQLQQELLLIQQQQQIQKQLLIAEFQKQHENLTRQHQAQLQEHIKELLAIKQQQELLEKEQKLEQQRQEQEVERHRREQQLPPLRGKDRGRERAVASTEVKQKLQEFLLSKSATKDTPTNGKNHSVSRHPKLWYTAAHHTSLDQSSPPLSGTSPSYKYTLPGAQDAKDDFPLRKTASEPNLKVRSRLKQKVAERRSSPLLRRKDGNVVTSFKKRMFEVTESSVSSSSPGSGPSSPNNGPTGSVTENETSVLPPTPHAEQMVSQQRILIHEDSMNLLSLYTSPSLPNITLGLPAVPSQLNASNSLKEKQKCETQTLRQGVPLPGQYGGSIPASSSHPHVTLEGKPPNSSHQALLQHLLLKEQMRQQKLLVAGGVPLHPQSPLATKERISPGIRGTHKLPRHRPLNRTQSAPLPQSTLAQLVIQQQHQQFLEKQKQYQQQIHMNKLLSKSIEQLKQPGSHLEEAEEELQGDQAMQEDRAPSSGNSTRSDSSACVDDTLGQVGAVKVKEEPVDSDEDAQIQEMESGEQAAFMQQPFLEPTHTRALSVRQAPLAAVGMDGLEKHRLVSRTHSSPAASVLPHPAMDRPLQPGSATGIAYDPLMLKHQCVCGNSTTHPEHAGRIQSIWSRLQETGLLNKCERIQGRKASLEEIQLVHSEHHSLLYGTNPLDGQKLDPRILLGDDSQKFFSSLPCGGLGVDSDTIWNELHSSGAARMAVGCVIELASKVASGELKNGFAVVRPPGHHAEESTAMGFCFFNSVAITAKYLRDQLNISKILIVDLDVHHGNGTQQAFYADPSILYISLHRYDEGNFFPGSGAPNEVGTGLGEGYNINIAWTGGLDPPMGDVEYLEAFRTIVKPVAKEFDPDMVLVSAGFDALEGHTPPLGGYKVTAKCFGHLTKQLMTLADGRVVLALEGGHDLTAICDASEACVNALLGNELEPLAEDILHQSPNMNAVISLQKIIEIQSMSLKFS
# In short: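 Isoform assays run by an outside contractor. […] Trichostatin A tested in parallel the same way as control.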
Compound,inhibition [1],Activity (NCI-H1975 [2]),GI50 (HCT-116),IC50 (Histone deacetylase),Activity (NCI-H1975 [3]),inhibition (NCI-H1975 [4]),GI50 (A549),inhibition [5],IC50 (Histone deacetylase 9)
CC(C)c1cc(C(=O)N(C)c2ccc(NC(=O)CCCCCCCC(=O)NO)cc2)c(O)cc1O,Active,Active,1.06 µM,0.361 µM,Active,Active,0.44 µM,Active,> 10 µM
CC(C)c1cc(C(=O)N(C)c2ccc(NC(=O)CCCCCCC(=O)NO)cc2)c(O)cc1O,Active,Active,0.83 µM,0.195 µM,Active,Active,0.77 µM,Active,> 10 µM
